Measurements collected from several papers.
Target: Calcium/calmodulin-dependent protein kinase type IV (CAMK4, Homo sapiens, UniProt Q16566)
One construct used (Q16566 1-473): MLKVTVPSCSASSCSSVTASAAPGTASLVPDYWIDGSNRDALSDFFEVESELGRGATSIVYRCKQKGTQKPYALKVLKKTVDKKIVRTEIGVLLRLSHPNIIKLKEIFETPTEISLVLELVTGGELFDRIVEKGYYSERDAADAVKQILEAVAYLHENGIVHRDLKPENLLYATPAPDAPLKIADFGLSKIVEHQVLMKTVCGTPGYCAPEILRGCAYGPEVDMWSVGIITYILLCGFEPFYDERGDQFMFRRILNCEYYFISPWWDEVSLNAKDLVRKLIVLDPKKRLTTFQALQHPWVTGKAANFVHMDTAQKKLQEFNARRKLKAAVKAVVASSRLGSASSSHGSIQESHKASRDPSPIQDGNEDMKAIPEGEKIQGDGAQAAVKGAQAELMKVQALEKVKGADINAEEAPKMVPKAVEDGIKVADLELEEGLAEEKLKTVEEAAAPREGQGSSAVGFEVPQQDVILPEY

Compound	test	setting	remaining binding
O=C(Nc1c[nH]nc1C(=O)NC1CCNCC1)c1cc(F)cc(F)c1	binding, competition with immobilised ligand	1 µM	100%
C[C@H]1CCN(c2nccc(-c3cnn4ncccc34)n2)C1	binding	1 µM	90%
Cn1nc(C(F)(F)F)cc1-c1cnc(N2CCc3cc(S(=O)(=O)Nc4c(F)cc(Cl)cc4F)cc(N4CCCC4=O)c32)nc1	cell-free assay, competition with immobilised ligand	1 µM	100%
Nc1ncc2c(n1)-c1c([nH]c3ccc(C#CC4CC4)cc13)CCCC2	binding, competition with immobilised ligand	1 µM	100%
CN(CCCC(F)(F)F)c1nccc(-c2cnn3ncccc23)n1	binding	1 µM	64%
CCN1CCN(Cc2ccc(C(=O)Nc3ccc(C)c(Oc4ccc5c(c4)CC(=O)N5)c3)cc2C(F)(F)F)CC1	binding, competition with immobilised ligand	1 µM	100%
Cc1cc(-n2nc(Cc3cc(F)cc(C(F)(F)F)c3)nc2C)ccc1C(N)=O	cell-free assay, competition with immobilised ligand	1 µM	100%
COc1cnc(Nc2cccc(S(N)(=O)=O)c2)nc1N1CCN(c2ccccc2)CC1	binding, competition with immobilised ligand	1 µM	100%
CN(C)c1ncc(F)c(-c2cnn3ncccc23)n1	binding	1 µM	100%
O=C(c1ccc(Nc2ncc(Cl)c(-c3ccc(Cl)s3)n2)cc1)N1CCC(N2CCCC2)CC1	binding, competition with immobilised ligand	1 µM	100%
C[C@H](c1ccnc(Nc2nc3ccc(-c4cc(N(C)C)ncn4)cc3[nH]2)c1)N1CCN(C(=O)CC(F)(F)F)CC1	cell-free assay, competition with immobilised ligand	0.1 µM	100%
COc1cnc(Nc2cccc(S(N)(=O)=O)c2)nc1N1CCN(c2ccccc2)C(=O)C1	binding, competition with immobilised ligand	1 µM	100%
O=C(c1ccc(Nc2nccc(-c3cc4ccccc4s3)n2)cc1)N1CCC(N2CCCC2)CC1	binding, competition with immobilised ligand	1 µM	100%
N[C@@H]1CCN(c2nccc(-c3cnn4ncccc34)n2)C1	binding	1 µM	100%
COc1ccc2c(O[C@@H]3C[C@H]4C(=O)N[C@]5(C(=O)O)CC5/C=C\CCCCC[C@H](NC(=O)OC5CCCC5)C(=O)N4C3)cc(-c3csc(NC(=O)C(C)C)n3)nc2c1C (stereo partly shown)	cell-free assay, competition with immobilised ligand	1 µM	95%
c1cnn2ncc(-c3ccnc(N4CCC45COC5)n3)c2c1	binding	1 µM	100%
CCOC(=O)c1cc2cc(-c3cc(C(=O)NCc4ccc(C(=O)O)cc4)nn3C)ccc2[nH]1	cell-free assay, competition with immobilised ligand	0.1 µM	95%
O=C(NCCCN1CCOCC1)c1ccc(Nc2nccc(-c3cc4ccccc4s3)n2)cc1	binding, competition with immobilised ligand	1 µM	100%
CNC(=O)Nc1ccc2c(c1)[C@@]1(CC2)OC(=O)N(CC(=O)N(Cc2ccc(F)cc2)[C@@H](C)C(F)(F)F)C1=O	cell-free assay, competition with immobilised ligand	1 µM	85%
CN(C)c1nccc(-c2cnc3ncccn23)n1	binding	1 µM	100%
CC(C)(O)c1cncc(-c2nc3ccc(F)cc3n2C2CC2)c1	cell-free assay, competition with immobilised ligand	1 µM	100%
COc1ccnn2ncc(-c3ccnc(N(C)C)n3)c12	binding	1 µM	100%
